# Experimental data published in ChEMBL document CHEMBL4680345, “Thioether-linked dihydropyrrol-2-one analogues as PqsR antagonists against antibiotic resistant Pseudomonas aeruginosa” (Bioorg Med Chem, 2021).
# Active and inactive are the calls of the source. The rule behind the calls is not given here.
# What was measured:
# [1] = test system: Pseudomonas aeruginosa PAO1; experiment: Inhibition of PqsR in Pseudomonas aeruginosa PAO1 harboring GFP fused pqsA at 125 ug/ml measured every 15 mins for 6 to 8 hrs by reporter assay relative to control; details: dose 125.0 µg/ml, time 6-8 hrs
# Procedure, shortened: (§1)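 PAO1 carrying PqsR-regulated pqsA promoter–gfp fusion; overnight culture in Mueller Hinton broth exposed to serially diluted compounds (40 mM DMSO stocks, diluted in medium) at 37 °C with intermittent shaking. GFP fluorescence and OD600 read every 15 min for at least 6–8 h; fluorescence normalised to OD600. Negative control: medium with 1.25% DMSO. Run in triplicate.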
# Pseudomonas aeruginosa [2] = experiment: Antibiofilm activity against Pseudomonas aeruginosa PAO1 assessed as decrease in bacterial co-aggregation at 150 to 400 uM measured after 24 hrs by phase contrast microscopic analysis; type: functional, organism-based; details: dose 150-400 µM
# Procedure, shortened: (§2)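 Overnight TSB cultures resuspended to OD600 0.1 ± 0.02 in TSB. Biofilms grown 24 h at 37 °C, 100 rpm with compound at 250 µM or DMSO control. Washed twice with PBS to remove loosely adhered cells. Imaged by phase contrast microscopy to assess biofilm morphology and aggregation.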
# Pseudomonas aeruginosa [3] = experiment: Antibiofilm activity against Pseudomonas aeruginosa PAO1 assessed as decrease in bacterial co-aggregation at 150 to 400 uM measured […] by microscopic analysis (reference value: 26 %); type: functional; design: scale not given: the % may be the effect or the level left; details: dose 150-400 µM
# Pseudomonas aeruginosa [4] = experiment: Antibiofilm activity against Pseudomonas aeruginosa ATCC 25619 assessed as decrease in bacterial co-aggregation at 150 to 400 uM measured […] by microscopic analysis (reference value: 23 %); type: functional; design: scale not given: the % may be the effect or the level left; details: dose 150-400 µM
# [5] = Inhibition of PqsR in Pseudomonas aeruginosa PAO1 harboring GFP fused pqsA measured every 15 mins for 6 to 8 hrs by reporter assay; procedure, shortened: as §1
# Pseudomonas aeruginosa [6] = experiment: Antibiofilm activity against Pseudomonas aeruginosa ATCC 25619 assessed as decrease in bacterial co-aggregation at 150 to 400 uM measured after 24 hrs by phase contrast microscopic analysis; type: functional, organism-based; details: dose 150-400 µM; procedure, shortened: as §2
# Pseudomonas aeruginosa [7] = experiment: Antibiofilm activity against Pseudomonas aeruginosa PAO1 assessed as reduction in biomass at 250 to 400 uM measured after 48 hrs by crystal violet staining based assay relative to control; type: functional; details: dose 250-400 µM
# Procedure, shortened: (§3)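 Biofilms started from TSB-grown cultures at OD600 0.1 ± 0.02 with compound (250 and 400 µM) or DMSO control. Incubated 48 h at 37 °C, 100 rpm, then washed with PBS. Stained with 0.1% (w/v) crystal violet for 1 h at 37 °C, 150 rpm, washed three times and dried. Dye dissolved in 80% ethanol and read at OD550. Biomass expressed as % decrease versus DMSO control, set at 100%.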
# [8] = Inhibition of planktonic growth of Pseudomonas aeruginosa PAO1 up to 125 ug/ml incubated for 24 hrs; details: dose <=125 µg/ml
# Procedure, shortened: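 PAO1 at 5×10^5 CFU/mL in MHB. Compound added from 10 mg/mL DMSO stock, up to 125 µg/mL final. Incubated 24 h at 37 °C with intermittent agitation, OD600 read every 15 min. DMSO (1.25%) as control. One experiment per compound with three technical replicates.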
# Pseudomonas aeruginosa [9] = experiment: Antibiofilm activity against Pseudomonas aeruginosa ATCC 25619 assessed as reduction in biomass at 250 to 400 uM measured after 48 hrs by crystal violet staining based assay relative to control; type: functional; details: dose 250-400 µM; procedure, shortened: as §3
smiles,measurement,setting,value
O=C1C=C(c2ccc(F)cc2)/C(=C/Sc2ccccn2)N1,inhibition,[1],63%
same,Activity,Pseudomonas aeruginosa [2],Active
same,Activity,Pseudomonas aeruginosa [3],13%
same,Activity,Pseudomonas aeruginosa [4],11%
same,IC50,[5],32 µM
same,Activity,Pseudomonas aeruginosa [6],Active
same,inhibition (INH),Pseudomonas aeruginosa [7],20%
same,growth inhibition (GI),[8],Non-Toxic
same,inhibition (INH),Pseudomonas aeruginosa [9],20%
O=C1C=C(c2ccccc2)/C(=C/Sc2ccc(Cl)cc2)N1,inhibition,[1],43%
O=C1C=C(c2ccc(F)cc2)/C(=C/Sc2ccccc2)N1,inhibition,[1],45%
O=C1C=C(c2ccccc2)/C(=C/Sc2ccccc2)N1,inhibition,[1],52%
O=C1C=C(c2ccc(Cl)cc2)/C(=C/Sc2ccccc2)N1,inhibition,[1],45%
CCCS/C=C1\NC(=O)C=C1c1ccc(Br)cc1,inhibition,[1],62%
same,Activity,Pseudomonas aeruginosa [2],Active
same,Activity,Pseudomonas aeruginosa [3],13%
same,Activity,Pseudomonas aeruginosa [4],11%
same,IC50,[5],100 µM
same,Activity,Pseudomonas aeruginosa [6],Active
same,inhibition (INH),Pseudomonas aeruginosa [7],20%
same,growth inhibition (GI),[8],Non-Toxic
same,inhibition (INH),Pseudomonas aeruginosa [9],20%
O=C1C=C(c2cccc(F)c2)/C(=C/Sc2ccccn2)N1,inhibition,[1],47%
CCCS/C=C1\NC(=O)C=C1c1ccc(Cl)cc1,inhibition,[1],59%
same,IC50,[5],90 µM
CCCS/C=C1\NC(=O)C=C1c1ccccc1,inhibition,[1],20%
O=C1C=C(c2ccc(Cl)cc2)/C(=C/Sc2ccc(Cl)cc2)N1,inhibition,[1],36%
O=C1C=C(c2ccccc2F)/C(=C/Sc2ccccc2)N1,inhibition,[1],42%
O=C1C=C(c2ccc(Cl)cc2)/C(=C/Sc2ccccn2)N1,inhibition,[1],18%
O=C1C=C(c2ccccc2F)/C(=C/Sc2ccc(Cl)cc2)N1,inhibition,[1],55%
O=C1C=C(c2ccc(F)cc2)/C(=C/Sc2ccc(Cl)cc2)N1,inhibition,[1],46%
O=C1C=C(c2ccc(Br)cc2)/C(=C/Sc2ccccn2)N1,inhibition,[1],20%
O=C1C=C(c2ccccc2F)/C(=C/Sc2ccccn2)N1,inhibition,[1],40%
CCCS/C=C1\NC(=O)C=C1c1ccccc1F,inhibition,[1],7%
O=C1C=C(c2ccccc2)/C(=C/Sc2ccccn2)N1,inhibition,[1],53%
O=C1C=C(c2ccc(Br)cc2)/C(=C/Sc2ccc(Cl)cc2)N1,inhibition,[1],33%
O=C1C=C(c2ccc(Br)cc2)/C(=C/Sc2ccccc2)N1,inhibition,[1],52%
